Assay results as given in ChEMBL document CHEMBL1156003, “A strategy of employing aminoheterocycles as amide mimics to identify novel, potent and bioavailable soluble epoxide hydrolase inhibitors” (Bioorg Med Chem Lett, 2009).
pIC50: −log10 of the molar value.

How the values were obtained:
[1] = target: T1, Bifunctional epoxide hydrolase 2 (Homo sapiens, UniProt P34913); test: Inhibition of human sEH
T1 sequence (P34913 whole entry): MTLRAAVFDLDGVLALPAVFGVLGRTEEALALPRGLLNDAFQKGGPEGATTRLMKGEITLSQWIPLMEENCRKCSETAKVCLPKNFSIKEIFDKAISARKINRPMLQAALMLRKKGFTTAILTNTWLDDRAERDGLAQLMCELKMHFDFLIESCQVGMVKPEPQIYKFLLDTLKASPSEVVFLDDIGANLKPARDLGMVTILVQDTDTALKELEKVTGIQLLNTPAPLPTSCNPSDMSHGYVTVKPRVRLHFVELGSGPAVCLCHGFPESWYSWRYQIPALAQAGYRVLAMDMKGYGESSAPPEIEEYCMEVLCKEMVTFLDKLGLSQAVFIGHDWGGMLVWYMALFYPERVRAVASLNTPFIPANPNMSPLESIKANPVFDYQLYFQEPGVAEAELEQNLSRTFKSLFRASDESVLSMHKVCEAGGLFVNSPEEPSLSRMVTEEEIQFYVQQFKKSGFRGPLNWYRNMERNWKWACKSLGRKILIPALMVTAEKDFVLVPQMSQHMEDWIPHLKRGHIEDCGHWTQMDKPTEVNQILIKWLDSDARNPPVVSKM
Outline: (§1)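 Human and rat sEH enzyme inhibition; values from one or two experiments, each in triplicate, within 20% deviation on repeat.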

[2] = target: T2, Bifunctional epoxide hydrolase 2 (Rattus norvegicus, UniProt P80299); test: Inhibition of rat sEH; outline: as §1
T2 sequence (P80299 whole entry): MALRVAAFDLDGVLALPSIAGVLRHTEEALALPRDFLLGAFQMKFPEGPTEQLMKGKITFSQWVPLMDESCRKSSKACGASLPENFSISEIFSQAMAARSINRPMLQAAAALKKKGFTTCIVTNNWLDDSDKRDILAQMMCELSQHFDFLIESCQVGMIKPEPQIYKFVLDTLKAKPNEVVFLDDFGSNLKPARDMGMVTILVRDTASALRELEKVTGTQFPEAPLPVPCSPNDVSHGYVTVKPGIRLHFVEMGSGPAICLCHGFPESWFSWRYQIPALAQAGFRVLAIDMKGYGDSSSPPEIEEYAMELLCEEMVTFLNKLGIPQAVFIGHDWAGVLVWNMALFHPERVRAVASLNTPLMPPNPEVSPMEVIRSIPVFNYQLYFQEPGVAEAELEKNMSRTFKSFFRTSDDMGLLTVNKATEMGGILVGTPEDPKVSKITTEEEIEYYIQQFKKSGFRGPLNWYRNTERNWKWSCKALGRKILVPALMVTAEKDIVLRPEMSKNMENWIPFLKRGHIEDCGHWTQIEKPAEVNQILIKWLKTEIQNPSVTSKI

[3] = Oral bioavailability in rat at 2 mg/kg; format: ADME, organism-based; settings: in vivo
Outline: (§2)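 Rat PK: dosed at 1 mg/mL in ethanol/PEG/water (20:40:40); IV 1 mg/kg (n = 2), PO 2 mg/kg (n = 3). Blood levels measured by LC/MS/MS after acetonitrile protein precipitation.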

[4] = Clearance in rat at 1 mg/kg, iv and 2 mg/kg, po; format: ADME, organism-based; settings: in vivo; outline: as §2
[5] = Volume of distribution at steady state in rat at 1 mg/kg, iv and 2 mg/kg, po; format: ADME, organism-based; settings: in vivo, read-out: Vdss; outline: as §2
[6] = Half life at steady state in rat at 1 mg/kg, iv and 2 mg/kg, po; format: ADME, organism-based; settings: in vivo; outline: as §2
[7] = target: T1, Bifunctional epoxide hydrolase 2; test: Inhibition of human sEH assessed as DHET production in presence of 10% human serum
Plasma [8] = test: Fraction unbound in rat plasma at 0.2 to 25 uM; format: ADME, cell-free; settings: in the assay text read “0.5 to 25 uM” for “0.2 to 25 uM”
Outline: (§3)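 Free fraction measured with radiolabeled compound in human and rat plasma, compound at 0.5–25 μM.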

Plasma [9] = test: Fraction unbound in human plasma at 0.2 to 25 uM; format: ADME, cell-free; settings: in the assay text read “0.5 to 25 uM” for “0.2 to 25 uM”; outline: as §3

| pIC50 [1] | pIC50 [2] | Structure (SMILES) | further results |
| --- | --- | --- | --- |
| < 5.00 |  | c1ccc(Cc2nnc(Nc3ccccc3)o2)cc1 |  |
| 7.64 | 7.70 | FC(F)(F)c1ccc(Nc2noc3cc(-c4cccnc4)ccc23)cc1 |  |
| < 5.00 |  | FC(F)(F)c1ccc(Nc2cc(-c3ccccc3)on2)cc1 |  |
| < 5.00 |  | c1ccc(CNc2cnc(-c3ccccc3)cn2)cc1 |  |
| < 5.00 |  | c1ccc(CNc2nnc(-c3ccccc3)o2)cc1 |  |
| 8.10 | 7.39 | FC(F)(F)c1ccc(Nc2noc3c(-c4ccc5[nH]ccc5c4)cccc23)cc1 |  |
| 7.04 | 7.26 | Fc1ccccc1-c1ccc2c(Nc3ccc(C(F)(F)F)cc3)noc2c1 |  |
| 5.92 |  | c1ccc2cc(Nc3noc4ccccc34)ccc2c1 |  |
| < 5.00 | < 5.00 | FC(F)(F)c1ccc(Nc2noc3c(C(F)(F)F)cccc23)nc1 |  |
| 7.74 |  | FC(F)(F)c1ccc(Nc2noc3cc(C(F)(F)F)ccc23)cc1 |  |
| 7.72 | 6.52 | FC(F)(F)c1ccc(Nc2noc3c(C(F)(F)F)nccc23)cc1 |  |
| 6.02 |  | FC(F)(F)c1ccccc1Nc1noc2ccccc12 |  |
| 5.28 |  | FC(F)(F)Oc1ccccc1Nc1noc2ccccc12 |  |
| 6.77 | 6.13 | c1ccc(-c2ccc(Nc3noc4ccccc34)cc2)cc1 |  |
| 8.10 | 7.15 | FC(F)(F)c1ccc(Nc2noc3cc(-c4ccccc4C(F)(F)F)ccc23)cc1 |  |
| 7.15 | 7.11 | FC(F)(F)c1ccc(Nc2noc3cc(-c4ccc5[nH]ccc5c4)ccc23)cc1 |  |
| 7.13 | 5.47 | FC(F)(F)c1ccc(Nc2noc3c(C(F)(F)F)cccc23)cn1 |  |
| < 5.00 |  | c1ccc(CNc2cnc3ccccc3n2)cc1 |  |

More lines, now with the values behind:

| Structure (SMILES) | pIC50 [1] | pIC50 [2] | further results |
| --- | --- | --- | --- |
| c1ccc(CNc2ccc(-c3ccccc3)cn2)cc1 | < 5.00 |  |  |
| c1ccc(CNc2nc3ccccc3s2)cc1 | < 5.00 |  |  |
| FC(F)(F)c1ccc(Nc2noc3cc(-c4ccncc4)ccc23)cc1 | 7.24 | 7.72 |  |
| c1ccc(-c2cccc(Nc3noc4ccccc34)c2)cc1 | 6.02 |  |  |
| c1ccc2c(Nc3noc4ccccc34)cccc2c1 | 6.08 | 5.34 |  |
| FC(F)(F)c1ccc(Nc2nsc3ccccc23)cc1 | 5.60 |  |  |
| FC(F)(F)c1ccc(Nc2noc3cc(-c4cccc5cnccc45)ccc23)cc1 | 7.72 | 7.52 |  |
| FC(F)(F)c1ccc(Nc2noc3ccc(C(F)(F)F)cc23)cc1 | 7.40 | 5.82 |  |
| FC(F)(F)c1ccc(CNc2noc3ccccc23)cc1 | 5.92 |  |  |
| c1ccc(CNc2nc3ccccc3o2)cc1 | < 5.00 |  |  |
| FC(F)(F)c1cccc(CNc2cc(-c3ccccc3)ncn2)c1 | < 5.00 |  |  |
| FC(F)(F)c1ccc(CNc2cc(-c3ccccc3)on2)cc1 | 5.33 |  |  |
| FC(F)(F)c1ccc(Nc2noc3ccccc23)cc1 | 7.60 | 7.12 |  |
| FC(F)(F)c1ccc(Nc2noc3cc(-c4cccc(C(F)(F)F)c4)ccc23)cc1 | 6.33 | 6.24 |  |
| c1ccc(CNc2nnc(Cc3ccccc3)o2)cc1 | < 5.00 |  |  |
| FC(F)(F)c1ccc(Nc2noc3c(-c4cccc(C(F)(F)F)c4)cccc23)cc1 | 8.00 | 6.89 |  |
| FC(F)(F)c1ccc(Nc2noc3c(C(F)(F)F)cccc23)cc1 | 8.40 | 6.90 | bioavailability [3]: 98%; clearance [4]: 30 mL/min/kg; Vd [5]: 7 L/kg; half-life [6]: 5.9 h; pIC50 [7]: 5.92; Fu (Plasma [8]): 0.9%; Fu (Plasma [9]): 0.7% |
| Cc1cccnc1-c1ccc2c(Nc3ccc(C(F)(F)F)cc3)noc2c1 | 7.15 | 6.54 |  |
| FC(F)(F)Oc1ccc(Nc2noc3ccccc23)cc1 | 7.22 | 6.77 |  |
| FC(F)(F)c1ccc(Nc2noc3c(-c4ccccc4C(F)(F)F)cccc23)cc1 | 8.40 | 7.10 |  |
| FC(F)(F)c1ccc(Nc2noc3ncccc23)cc1 | 7.57 |  |  |
| FC(F)(F)c1ccc(Nc2noc3cnccc23)cc1 | 7.51 |  |  |
| FC(F)(F)c1ccc(Nc2noc3cccnc23)cc1 | 5.96 |  |  |
| c1ccc(CNc2cc(-c3ccccc3)ccn2)cc1 | < 5.00 |  |  |
| FC(F)(F)c1nnc(Nc2ccccc2)o1 | 5.70 |  |  |
| FC(F)(F)c1ccc(Nc2n[nH]c3ccccc23)cc1 | < 5.00 |  |  |
| FC(F)(F)c1ccc(Nc2noc3ccncc23)cc1 | 6.47 |  |  |
| FC(F)(F)Oc1cccc(Nc2noc3ccccc23)c1 | 6.80 | 6.80 |  |
